Source: the RNAGym collection of RNA variant scans (doi:10.1126/science.aae0568)
Fewer inactive variants are shown than the library holds.

B1: tRNA (parent)
chain: GUUCCGUUGGCGUAAUGGUAACGCGUCUCCCUCCUAAGGAGAAGACUGCGGGUUCGAGUCCCGUACGGAACG

Variants of: B1
Assay: yeast fitness relative to wild type (ratio to wild type); higher = fitter; tRNA-Arg(CCU), competitive growth, 37 C, YPD
How it was run: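 Changes in genotype frequencies gave Darwinian fitness relative to wild type. Frequencies were read by 100-nucleotide paired-end sequencing of gene amplicons before and after pooled Saccharomyces cerevisiae strains, carrying tRNA-Arg(CCU) gene variants at the native locus, were competed in YPD at 37°C for 24 hours in six replicates. A genotype was kept only with ≥ 100 starting reads, and estimates < 0.5 were set to 0.5.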

Row | Variant | yeast fitness
1 | G25A U59C | 0.775
2 | A20G G56A | 1.01
3 | G10A U16A C31A G51A A70U | ≤ 0.5
4 | G25A C29U C49U A65C | ≤ 0.5
5 | C30U A36U A37G G48A A70G | ≤ 0.5
6 | G6C U7C A14G A20C A57C | ≤ 0.5
7 | U32G C33U A37G | ≤ 0.5
8 | G38C C60A | ≤ 0.5
9 | U8A C46A | 0.657
10 | C4U U54A | 0.627
11 | C30G C33U G56C | ≤ 0.5
12 | U3A C11A C33U A37U G39C | ≤ 0.5
13 | C4G C22U G50C | ≤ 0.5
14 | C5G U8C G48C | ≤ 0.5
15 | G6C U47C | 1.01
16 | C31G U32A U53G | 0.646
17 | A45C G50A C62U A69U | 0.561
18 | A45C G63C C66U | ≤ 0.5
19 | G6A G23A U47A G58C | ≤ 0.5
20 | G25C A43U G50A A70C | ≤ 0.5
21 | A40U A65C | 0.652

Row | Variant | yeast fitness
22 | C31U U64C | 0.817
23 | A14G U32C A42G U59C | ≤ 0.5
24 | U13C C24G C61A | 0.54
25 | C4U A42U C61A A65C | ≤ 0.5
26 | A15U U32G G44A | 0.555
27 | U28C A37C | 0.786
28 | C5G U26C U32A | 0.604
29 | U16A A21C C29U | ≤ 0.5
30 | U7C A15G A20U C24G U35C A36C C66U | ≤ 0.5
31 | A14U C31A C61A | ≤ 0.5
32 | U35C C55G | 0.59
33 | A15U G23C C34G C55G | ≤ 0.5
34 | G12A A42G U54A A65C | ≤ 0.5
35 | C11U A15U G41A | ≤ 0.5
36 | U3A A21C G25U A43C | ≤ 0.5
37 | C5G C30G C66U | ≤ 0.5
38 | U7G C33U C55G | ≤ 0.5
39 | U2C G48A C66U | 0.681
40 | C24G G67U | ≤ 0.5
41 | U3A G17A | 0.829
42 | U59C A69C | 0.968

Row | Variant | yeast fitness
43 | U3A A37U A42G | ≤ 0.5
44 | C11U C46U C49U G67C | ≤ 0.5
45 | A20C A43U G56A | 0.656
46 | G23C C24A C30G A40U U47A G51C G63A C66A A69U | 0.54
47 | U32C C49U A57C | 0.654
48 | C4G C22U C34G G63C | ≤ 0.5
49 | G6C C29A A40G G51C | 0.657
50 | A14C C34A A37G C62U | ≤ 0.5
51 | C4G A15G A37U A40C G48A G50C | 0.515
52 | U16A C30G A37C G68C | ≤ 0.5
53 | A43G A65U | 0.899
54 | U7C G50A | 0.684
55 | G6A G10A G18A C27G A37G G38A | ≤ 0.5
56 | U28A A36G C66G | ≤ 0.5
57 | U16C A40U | 0.789
58 | U8G G68C | 0.583
59 | C55G C60A C62A G68A A69U | ≤ 0.5
60 | C4G A21U C33U A42G A57U | 0.683
61 | C4U C49G A57C | ≤ 0.5
62 | A15U U19C C31U A40C A57U | ≤ 0.5
63 | A40G A43G G44C | ≤ 0.5

Row | Variant | yeast fitness
64 | A40G U47G | 0.595
65 | U2A C11G C49A C60U G68C | 0.608
66 | C11A A21C C55U | ≤ 0.5
67 | C27U A42U C62U | 0.559
68 | G18C C24G A70G | ≤ 0.5
69 | U3C U47C C49U G51A | ≤ 0.5
70 | U8C C24G C27U C55A | ≤ 0.5
71 | A20U C55G | 0.669
72 | U13A G18C C27U U54C A57U | 0.561
73 | U3C C31U A43G A69U | 0.733
74 | U7C C27G C33G G44A C61G | ≤ 0.5
75 | A14U G23A C29G C46A C55G A57U C62U | ≤ 0.5
76 | C5G A20C C29G | 0.538
77 | C4U U16C | 1.02
78 | G9A C31U A57C U64A G68A | ≤ 0.5
79 | C24G C34U A36C C46A U54A A57G | 0.566
80 | G9A A70C | 1.06
81 | C46G G50A | 1.04
82 | G48A G52C A57C | 0.622
83 | A15U C61U | 0.673
84 | G23A C30U A37C U54C | ≤ 0.5
